Measurements published in publication PMC10945512 (RSC Advances, 2024).

Key:
MT-4 cells = test: Cytotoxicity assay; type: cell-based, human; conditions: read-out: CC50, concentration that inhibits the proliferation of MT-4 cells by 50%, MTT, five days, average of at least three independent experiments
Summary of the method: (§1)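 MT-4 cells grown in RPMI-1640 with 10% FBS, 100 units per mL penicillin and streptomycin, at 37 °C in humidified 5% CO2. Cells seeded at 50 000 per well and exposed to test compound (2.5, 5, 10, 20, 40, 80 μM) for five days at 37 °C. MTT (final 0.5 mg mL−1) added for 2 h, then DMSO. A570 read; measured three times; CC50 calculated.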

HIV-1 integrase = HIV-1 integrase (Human immunodeficiency virus type 1 group M subtype B, UniProt P04585); test: Strand transfer inhibition assay; type: biochemical
Cytotoxicity assay = type: cell-based, human; conditions: human, MT-4 cells
Summary of the method: as §1

IC50 (HIV-1 integrase) [µM]	Molecule	CC50 (MT-4 cells) [µM]	CC50 at 5 days (Cytotoxicity assay) [µM]
10.1 ± 0.56	CCOC(=O)c1[nH]c2ccccc2c1Nc1ccccc1OC [Compound 4a, ethyl 3-((2-methoxyphenyl)amino)-1H-indole-2-carboxylate]	–	> 80
10.2 ± 0.67	CCOC(=O)c1[nH]c2ccccc2c1Nc1cccc(OC)c1 [Compound 4b, Ethyl 3-((3-methoxyphenyl)amino)-1H-indole-2-carboxylate]	–	> 80
> 40	CCOC(=O)c1[nH]c2ccccc2c1Nc1ccc(OC)cc1 [Compound 4c, Ethyl 3-((4-methoxyphenyl)amino)-1H-indole-2-carboxylate]	–	> 80
26 ± 1.27	CCOC(=O)c1[nH]c2ccc(NC(=O)c3ccc(F)cc3)cc2c1Br [Compound 13a, ethyl 3-bromo-5-(4-fluorobenzamido)-1H-indole-2-carboxylate]	–	> 80
11.7 ± 1.08	CCOC(=O)c1[nH]c2ccc(NC(=O)c3cnccn3)cc2c1Br [Compound 13b, Ethyl 3-bromo-5-(pyrazine-2-carboxamido)-1H-indole-2-carboxylat]	–	> 80
> 40	CCOC(=O)c1cc2ccc(Nc3ccc(Br)cc3)cc2[nH]1 [Compound 16b, Ethyl 6-((4-bromophenyl)amino)-1H-indole-2-carboxylate]	–	> 80
> 40	CCOC(=O)c1cc2ccc(Nc3ccc(OC)cc3)cc2[nH]1 [Compound 16c, Ethyl 6-((4-methoxyphenyl)amino)-1H-indole-2-carboxylate]	–	> 80
> 40	CCOC(=O)c1cc2ccc(NCc3cccc(F)c3)cc2[nH]1 [Compound 16g, Ethyl 6-((3-fluorobenzyl)amino)-1H-indole-2-carboxylate]	–	> 80
6.67 ± 0.51	O=C(O)c1cc2ccc(Nc3ccc(Br)cc3)cc2[nH]1 [Compound 17b, 6-((4-Bromophenyl)amino)-1H-indole-2-carboxylic acid]	–	> 80
14.1 ± 0.78	COc1ccc(Nc2ccc3cc(C(=O)O)[nH]c3c2)cc1F [Compound 17f, 6-((3-Fluoro-4-methoxyphenyl)amino)-1H-indole-2-carboxylic acid]	–	> 80
15.6 ± 1.09	O=C(O)c1cc2ccc(NCc3cccc(F)c3)cc2[nH]1 [Compound 17g, 6-((3-Fluorobenzyl)amino)-1H-indole-2-carboxylic acid]	–	> 80

The next lines start with the molecule.

Molecule	IC50 (HIV-1 integrase) [µM]	CC50 (MT-4 cells) [µM]	CC50 at 5 days (Cytotoxicity assay) [µM]
5-nitro-3-(((4-(trifluoromethyl)benzyl)oxy)methyl)-1H-indole-2-carboxylic acid [Compound 10a]	–	65.2 ± 5.22	–
O=C(O)c1cc2ccccc2[nH]1 [Compound 1, indole-2-carboxylic acid]	32.4 ± 4.51	–	> 80
CCOC(=O)c1[nH]c2ccccc2c1Nc1ccc(OC)c(F)c1 [Compound 4d, Ethyl 3-((3-fluoro-4-methoxyphenyl)amino)-1H-indole-2-carboxylate]	15.6 ± 1.03	–	> 80
CCOC(=O)c1[nH]c2ccccc2c1Nc1ccc(F)cc1 [Compound 4e, Ethyl 3-((4-fluorophenyl)amino)-1H-indole-2-carboxylate]	15.7 ± 1.06	–	> 80
CCOC(=O)c1[nH]c2ccccc2c1Nc1ccccc1Cl [Compound 4f, Ethyl 3-((2-chlorophenyl)amino)-1H-indole-2-carboxylate]	> 40	–	> 80
CCOC(=O)c1cc2ccc(Nc3ccc(F)cc3)cc2[nH]1 [Compound 16a, Ethyl 6-((4-fluorophenyl)amino)-1H-indole-2-carboxylate]	> 40	–	> 80
CCOC(=O)c1cc2ccc(Nc3cccc(OC)c3)cc2[nH]1 [Compound 16d, Ethyl 6-((3-methoxyphenyl)amino)-1H-indole-2-carboxylate]	> 40	–	> 80
CCOC(=O)c1cc2ccc(Nc3ccccc3OC)cc2[nH]1 [Compound 16e, Ethyl 6-((2-methoxyphenyl)amino)-1H-indole-2-carboxylate]	> 40	–	> 80
CCOC(=O)c1cc2ccc(Nc3ccc(OC)c(F)c3)cc2[nH]1 [Compound 16f, Ethyl 6-((3-fluoro-4-methoxyphenyl)amino)-1H-indole-2-carboxylate]	> 40	–	> 80
CCOC(=O)c1cc2ccc(NCc3ccccc3F)cc2[nH]1 [Compound 16h, Ethyl 6-((2-fluorobenzyl)amino)-1H-indole-2-carboxylate]	8.68 ± 0.77	–	> 80
CCOC(=O)c1cc2ccc(NCc3ccccc3Cl)cc2[nH]1 [Compound 16i, Ethyl 6-((2-chlorobenzyl)amino)-1H-indole-2-carboxylate]	14.6 ± 1.12	–	> 80
CCOC(=O)c1cc2ccc(NCc3ccc(OC)cc3)cc2[nH]1 [Compound 16j, Ethyl 6-((4-methoxybenzyl)amino)-1H-indole-2-carboxylate]	9.67 ± 0.89	–	> 80
CCOC(=O)c1cc2ccc(NCCc3ccc(F)cc3)cc2[nH]1 [Compound 16k, Ethyl 6-((4-fluorophenethyl)amino)-1H-indole-2-carboxylate]	> 40	–	> 80
O=C(O)c1cc2ccc(Nc3ccc(F)cc3)cc2[nH]1 [Compound 17a, 6-((4-Fluorophenyl)amino)-1H-indole-2-carboxylic acid]	3.11 ± 0.18	–	> 80
COc1ccc(Nc2ccc3cc(C(=O)O)[nH]c3c2)cc1 [Compound 17c, 6-((4-Methoxyphenyl)amino)-1H-indole-2-carboxylic acid]	12.3 ± 1.06	–	> 80
COc1ccccc1Nc1ccc2cc(C(=O)O)[nH]c2c1 [Compound 17e, 6-((2-Methoxyphenyl)amino)-1H-indole-2-carboxylic acid]	7.08 ± 0.63	–	> 80
Cc1nnc(C(=O)NC(C)(C)c2nc(C(=O)NCc3ccc(F)cc3)c(O)c(=O)n2C)o1 [RAL, Raltegravir, reference compound]	–	–	> 80
Isopropyl 3-((4-chlorophenethoxy)methyl)-5-nitro-1H-indole-2-carboxylate [Compound 9b]	–	> 80	–
isopropyl 5-nitro-3-((4-(trifluoromethyl)phenethoxy) methyl)-1H-indole-2-carboxylate [Compound 9a]	–	54.3 ± 4.79	–
